From PubChem
Hep lipid drop – hepatic lipid droplet formation modulation; AML12 mouse hepatocytes, oleate lipid droplets, BODIPY imaging; inhibition, % at 6.5 µM; actives 0.4% (n = 240,000);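 active means lipid droplet intensity inhibited by at least 50%, with more than 500 cells counted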
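Technique: fluorescence imaging, 20x objective, two fields per well / Assay system: AML12 hepatocytes (mouse) / Measure: % inhibition of lipid droplet signal / Doses: 6.5 µM single-point dosing / Incubation: overnight exposure / Reagent: 100 µM oleic acid challenge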
MEKK2 mut-MEK5 – signal of MEK5 binding to mutant human MEKK2 PB1 domain; bead flow cytometry, Alexa488-MEK5 binding to MEKK2 mutant; percent response, % at 10 µM; actives 0.35% (n = 290,000); in the data active means percent response above about 24%, passing the limit was not always enough
MEKK2wt PB1 HTS – raises or lowers MEK5 binding to wildtype human MEKK2 PB1 domain. Q9Y2U5. bead flow cytometry, Alexa488-MEK5 binding to MEKK2 WT; actives lie on both sides. binding response (% of control), % at 10 µM. actives 1.1% (n = 290,000). AID 1531; in the data active means binding response below about 67% or above about 130%
MEKK3 PB1 HTS – MEKK3-MEK5 PB1 interaction, increase or decrease; binding response (% of control), % at 10 µM; Q99759; bead-based flow cytometry, Alexa488-MEK5 binding to MEKK3; actives lie on both sides; 0 = blocked by unlabeled MEK5, 100 = vehicle; actives 1.4% (n = 290,000);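 active means binding response more than 3 SD above or below the average of its plate-row segment, actives on both sides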;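 further: Alexa488 bead fluorescence after subtracting the streptavidin-only scavenger bead signal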
Target sequence (Q99759 whole entry, looked up): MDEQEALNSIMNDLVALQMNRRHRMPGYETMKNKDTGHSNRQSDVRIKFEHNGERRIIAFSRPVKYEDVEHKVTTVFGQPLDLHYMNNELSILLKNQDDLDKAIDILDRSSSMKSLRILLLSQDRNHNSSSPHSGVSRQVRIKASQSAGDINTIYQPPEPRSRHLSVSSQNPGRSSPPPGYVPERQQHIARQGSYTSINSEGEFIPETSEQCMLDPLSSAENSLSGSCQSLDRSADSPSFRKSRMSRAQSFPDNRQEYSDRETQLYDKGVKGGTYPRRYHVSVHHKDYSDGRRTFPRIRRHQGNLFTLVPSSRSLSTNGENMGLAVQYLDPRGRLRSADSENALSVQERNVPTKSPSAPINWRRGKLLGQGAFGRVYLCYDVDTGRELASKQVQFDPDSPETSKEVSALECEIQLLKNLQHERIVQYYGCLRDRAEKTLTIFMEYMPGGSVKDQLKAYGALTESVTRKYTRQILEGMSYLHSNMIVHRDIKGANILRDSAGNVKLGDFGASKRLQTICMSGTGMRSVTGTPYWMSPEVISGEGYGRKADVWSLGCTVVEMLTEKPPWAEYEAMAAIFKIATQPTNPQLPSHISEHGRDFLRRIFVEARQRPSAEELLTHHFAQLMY
MEKK2wt confirm – raises or lowers MEK5 binding to wildtype human MEKK2, retest | shares compounds with MEKK3 PB1 HTS | bead flow cytometry, Alexa488-MEK5 binding to MEKK2 WT; actives lie on both sides | binding response (% of control), % at 10 µM | actives 2.4% (n = 5,900) | AID 1892; in the data active means binding response below about 16% or above about 210%; inactive means in between
MEKK2mut confirm – signal of MEK5 binding to mutant human MEKK2, retest; actives 2% (n = 5,900); bead flow cytometry, Alexa488-MEK5 binding to MEKK2 mutant; AID 1893; shares compounds with MEKK3 PB1 HTS; percent response, % at 10 µM; in the data active means percent response mostly above about 71%, no sharp cut-off; inactive means mostly below about 38%;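 further: higher means compound restores mutant binding toward wildtype level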
MEKK3 confirm – confirmation of inhibitors of MEK5 binding to human MEKK3; shares compounds with MEKK3 PB1 HTS; bead flow cytometry, Alexa488-MEK5 binding to MEKK3; active compounds read low; binding response (% of control), % at 10 µM; actives 1.8% (n = 5,900);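 active means binding response below 72% of control, or above a set upper limit, though filed actives all read lower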;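 further: lower values mean stronger disruption of MEK5 binding to MEKK3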
A number is an active result; . = inactive; / = not tested or not shown; [ ] = dose if it differs, or a comment. The list is not random: actives were taken first. Their share in the collection is about 2.6%.

SMILES | Hep lipid drop | MEKK2 mut-MEK5 | MEKK2wt PB1 HTS | MEKK3 PB1 HTS | MEKK2wt confirm | MEKK2mut confirm | MEKK3 confirm
COc1cccc(CNCc2ccccc2Br)c1OC | . | . | . | . | / | / | /
CC(=O)Nc1cc(C(=O)NCc2ccco2)ccc1Sc1ccc(Cl)cc1 | . | . | . | . | / | / | /
Cc1cc(C)c2c3c(cn2n1)c(=O)n(C)c(=O)n3C | / | . | . | . | / | / | /
Cc1ccc(CC(=O)N2CCN(C(=O)c3ccco3)CC2)cc1 | . | . | . | 49[inhibitor] | . | . | .
COc1nc(OC)nc(N2CCC(NC(=O)C(Cc3cccc(OC)c3OC)NC(C)=O)CC2)n1 (configuration not stated) | . | . | . | . | / | / | /
Cc1ccc(C(=O)N2CCN(c3ccccn3)CC2)cc1Cl | . | . | . | . | / | / | /
O=C(NC12CC3CC(CC(C3)C1)C2)C1CC(=O)N(c2ccccc2)C1 (configuration not stated) | . | 25.0 | . | . | . | . | .
Cc1ccc(C)c(NC(=O)c2cc(-c3ccccc3)nn2-c2ccccc2)c1 | . | . | . | 60.0[inhibitor] | . | . | .
COc1ccc(N=c2oc3ccc(OC)cc3cc2-c2nc3ccccc3[nH]2)cc1 | . | . | . | 124.0 | . | . | .
COC(C[C@H]1O[C@H]1C(=O)COCc1ccccc1)OC | . | . | . | . | / | / | /
Cc1ccc(CN2CCSc3ccc(C(=O)NCCCN4CCOCC4)cc32)cc1 | . | . | . | . | / | / | /
Fc1ccc(C2=NN(c3ccccc3)C(c3ccco3)C2)cc1 (configuration not stated) | . | . | . | . | / | / | /
Cc1cccc(S(=O)(=O)c2c(N)n(-c3ccccc3)c3nc4ccccc4nc23)c1 | . | . | . | 138 | . | . | .
Cc1ccc(CSCC(=O)NCc2cccnc2)cc1 | . | . | . | 137.0 | . | . | .
Cc1cc(C)c(C#N)c(N2CCN(c3ccccc3)CC2)n1 | . | . | . | . | / | / | /
CCN1CCN(Cc2ccc(NC(=O)c3cc(NC(=O)c4cc5cccc(OC)c5o4)cc(OC)c3)cc2C(F)(F)F)CC1 | . | 158 | 148 | 124 | 251 | 93 | .
O=C(NC12CC3CC(CC(C3)C1)C2)C1CC(=O)N(c2ccc(Br)cc2)C1 (configuration not stated) | . | . | . | . | / | / | /
CC(C)=CCc1c(O)cc(O)c2c(=O)c3c(CC=C(C)C)c(O)ccc3oc12 | / | . | 137 | . | . | . | .
COc1ccc(-n2nnnc2-c2ccc(S(C)(=O)=O)cc2Cl)cc1 | . | . | . | . | / | / | /
O=C(CNS(=O)(=O)c1ccccc1)N1CCc2ccccc2C1 | . | . | . | . | / | / | /
O=C(NC(Nc1ccc(F)cc1)(C(F)(F)F)C(F)(F)F)c1cccnc1 | . | . | . | 53[inhibitor] | . | . | .
COc1ccc(NS(=O)(=O)c2cc([N+](=O)[O-])ccc2N/N=C\c2c(C)[nH]c3ccccc23)cc1 | . | . | . | . | / | / | /
COc1ccc(N2CCN(C(=O)CN(Cc3ccccc3)S(C)(=O)=O)CC2)cc1 | . | . | . | 55.0[inhibitor] | . | . | .
CCC[C@@H](CN[C@@H](CNC)[C@H](C)CC)NCC1CCC(C(C)(C)C)CC1 (some centres not stated) | . | . | 148.0 | . | . | . | .
O=C(O)C1(S(=O)(=O)CCC(F)=C(F)F)CC1 | . | . | . | . | / | / | /
Cn1cc(C(=O)c2cccc(Cl)c2)cc1/C=N\O | . | . | . | 42[inhibitor] | . | . | .
COC(=O)c1ccc(N2C(=O)Nc3ccccc3N2O)cc1 | . | . | . | 50[inhibitor] | . | . | .
CCCN1C(=O)c2cccc3c(N4CCCCC4)ccc(c23)C1=O | . | . | 60.0[inhibitor] | . | . | . | .
CC(=O)N(C)c1ccc(NC(=S)NC(=O)/C=C/c2ccco2)cc1 | . | . | . | . | / | / | /
Cc1ccc2c(c1)CCCN2C(=O)NC1CCCCC1 | . | . | . | . | / | / | /
